Measured values published in ChEMBL document CHEMBL1147590, “Synthesis and antitumor activity of s-tetrazine derivatives” (Bioorg Med Chem Lett, 2004).

Assays:
A549 [1] = test: Inhibitory concentration of compound against A-549 cell line; format: functional, cell-based; settings: Homo sapiens
Outline: (§1)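 A-549 tumour cell growth inhibition was measured in vitro by the SRB (sulforhodamine B) method.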

A549 [2] = test: In vitro rate of inhibition of A-549 tumor cell growth at 10E-7 mol/L; format: functional, Homo sapiens; settings: at 0.1 µM
P388 [3] = test: Rate of inhibition of P388 tumor cell growth at a concentration of 1.563 uM; format: functional, Mus musculus
Outline: (§2)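 P-388 tumour cell growth inhibition was read out in vitro by the MTT method.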

P388 [4] = test: Rate of inhibition of P388 tumor cell growth at a concentration of […] uM; format: functional, Mus musculus; outline: as §2
Bel-7402 [5] = test: Rate of inhibition of Bel-7402 tumor cell growth at a concentration of 1.25 uM; format: functional, Homo sapiens
MCF7 [6] = test: Rate of inhibition of MCF-7 tumor cell growth at a concentration of 0.25 uM; format: functional, Homo sapiens
P388 [7] = test: In vitro rate of inhibition of P388 tumor cell growth at 10E-6 mol/L; format: functional, Mus musculus; settings: at 1 µM
P388 [8] = test: Rate of inhibition of P388 tumor cell growth at a concentration of 0.195 uM; format: functional, Mus musculus; outline: as §2
Bel-7402 [9] = test: Rate of inhibition of Bel-7402 tumor cell growth at a concentration of 0.313 uM; format: functional, Homo sapiens
P388 [10] = test: In vitro rate of inhibition of P388 tumor cell growth at 10E-4 mol/L; format: functional, Mus musculus; settings: at 100 µM
Bel-7402 [11] = test: Rate of inhibition of Bel-7402 tumor cell growth at a concentration of 5.0 uM; format: functional, Homo sapiens
Bel-7402 [12] = test: Rate of inhibition of Bel-7402 tumor cell growth at a concentration of 2.5 uM; format: functional, Homo sapiens
MCF7 [13] = test: Inhibitory concentration of compound against MCF-7 cell line; format: functional, cell-based; settings: Homo sapiens
Bel-7402 [14] = test: Rate of inhibition of Bel-7402 tumor cell growth at a concentration of 0.625 uM; format: functional, Homo sapiens
A549 [15] = test: In vitro rate of inhibition of A-549 tumor cell growth at 10E-8 mol/L; format: functional, Homo sapiens; settings: at 0.01 µM
A549 [16] = test: In vitro rate of inhibition of A-549 tumor cell growth at 10E-6 mol/L; format: functional, Homo sapiens; settings: at 1 µM
MCF7 [17] = test: Rate of inhibition of MCF-7 tumor cell growth at a concentration of 0.5 uM; format: functional, Homo sapiens
A549 [18] = test: Rate of inhibition of A-549 tumor cell growth at a concentration of 1 uM; format: functional, Homo sapiens; outline: as §1
A549 [19] = test: In vitro rate of inhibition of A-549 tumor cell growth at 10E-5 mol/L; format: functional, Homo sapiens; settings: at 10 µM
P388 [20] = test: In vitro rate of inhibition of P388 tumor cell growth at 10E-8 mol/L; format: functional, Mus musculus; settings: at 0.01 µM
P388 [21] = test: Rate of inhibition of P388 tumor cell growth at a concentration of 0.781 uM; format: functional, Mus musculus; outline: as §2
P388 [22] = test: In vitro rate of inhibition of P388 tumor cell growth at 10E-7 mol/L; format: functional, Mus musculus; settings: at 0.1 µM
A549 [23] = test: In vitro rate of inhibition of A-549 tumor cell growth at 10E-4 mol/L; format: functional, Homo sapiens; settings: at 100 µM
P388 [24] = test: Rate of inhibition of P388 tumor cell growth at a concentration of 3.125 uM; format: functional, Mus musculus; outline: as §2
MCF7 [25] = test: Rate of inhibition of MCF-7 tumor cell growth at a concentration of 0.125 uM; format: functional, Homo sapiens
A549 [26] = test: Rate of inhibition of A-549 tumor cell growth at a concentration of 0.25 uM; format: functional, Homo sapiens; outline: as §1
A549 [27] = test: Rate of inhibition of A-549 tumor cell growth at a concentration of 0.5 uM; format: functional, Homo sapiens; outline: as §1
P388 [28] = test: Inhibitory concentration of compound against P388 tumor cell growth; format: functional, cell-based; settings: Mus musculus; outline: as §2
A549 [29] = test: Rate of inhibition of A-549 tumor cell growth at a concentration of 0.0625 uM; format: functional, Homo sapiens; outline: as §1
P388 [30] = test: In vitro rate of inhibition of P388 tumor cell growth at 10E-5 mol/L; format: functional, Mus musculus; settings: at 10 µM
A549 [31] = test: Rate of inhibition of A-549 tumor cell growth at a concentration of 0.125 uM; format: functional, Homo sapiens; outline: as §1
Bel-7402 [32] = test: Inhibitory concentration of compound against Bel-7402 cell line; format: functional, cell-based; settings: Homo sapiens
MCF7 [33] = test: Rate of inhibition of MCF-7 tumor cell growth at a concentration of 1.0 uM; format: functional, Homo sapiens

With `CC1=NN(C(=O)Nc2cccc(C)c2)C(C)=NN1C(=O)Nc1cccc(C)c1` the IC50 (A549 [1]) was 700 nM, the Rate of inhibition (A549 [2]) was 81.8% and the Rate of inhibition (P388 [3]) was 91.1%. It also gave a Rate of inhibition (P388 [4]) of 55.4%, a Rate of inhibition (Bel-7402 [5]) of 77.8% and a Rate of inhibition (MCF7 [6]) of 35.7%. The Rate of inhibition (P388 [7]) was 98.4%, the Rate of inhibition (P388 [8]) was 2.3% and the Rate of inhibition (Bel-7402 [9]) was 27.4%. It also gave a Rate of inhibition (P388 [10]) of 96.8%, a Rate of inhibition (Bel-7402 [11]) of 87.8% and a Rate of inhibition (Bel-7402 [12]) of 89%. For the same molecule, the IC50 (MCF7 [13]) was 500 nM, the Rate of inhibition (Bel-7402 [14]) was 54.2% and the Rate of inhibition (A549 [15]) was 80.3%. The Rate of inhibition (A549 [16]) was 80.3%, the Rate of inhibition (MCF7 [17]) was 64.3% and the Rate of inhibition (A549 [18]) was 93.6%. It also gave a Rate of inhibition (A549 [19]) of 83.3%, a Rate of inhibition (P388 [20]) of 96.8% and a Rate of inhibition (P388 [21]) of 83.1%. The Rate of inhibition (P388 [22]) was 96.8%, the Rate of inhibition (A549 [23]) was 84.8% and the Rate of inhibition (P388 [24]) was 97.3%. For the same molecule, the Rate of inhibition (MCF7 [25]) was 1.1%, the Rate of inhibition (A549 [26]) was 0% and the Rate of inhibition (A549 [27]) was 36.6%. The IC50 (P388 [28]) was 600 nM, the Rate of inhibition (A549 [29]) was 0% and the Rate of inhibition (P388 [30]) was 96.8%. It also gave a Rate of inhibition (A549 [31]) of 0%, an IC50 (Bel-7402 [32]) of 600 nM and a Rate of inhibition (MCF7 [33]) of 71.2%.
